Compounds with a hit are over-represented: about 1.5% of the library has one in this group of screens.
APJ antag: antagonists of human apelin receptor APJ, primary screen, CHO-K1 cells, beta-arrestin complementation, luminescence. P35414. inhibition, % at 20 µM. actives 0.32% (n = 330,000);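 active = inhibition above about 40% at 20 µM, limit read from the data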;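 also: cells challenged with 10 nM apelin-13 agonist together with compound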
EBI2 block: EBI2 receptor antagonists, beta-arrestin recruitment, primary screen, cell-based, luminescence, 7a,25-OHC stimulation, uHTS; G-protein coupled receptor 183 (Homo sapiens), P32249; 7a,25-OHC stimulated; inhibition, % at 5 µM; actives 0.81% (n = 360,000); in the data active = inhibition above about 38%;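 also: enzyme fragment complementation signal reports receptor beta-arrestin coupling in cells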
APJ agonist: agonists of human apelin receptor APJ, primary screen, CHO-K1 cells, PathHunter beta-arrestin, luminescence; activation, % at 20 µM; actives 0.11% (n = 330,000); P35414; 0% DMSO wells, 100% apelin; AID 2520, 2010;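 active = activation more than six SD over the plate average, tested at 20 µM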
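Assay system – PathHunter CHO-K1 APJ (AGTRL-1) beta-arrestin reporter cells · Compound – one dose, 20 µM compound, 1% DMSO · Timing – compound 90 min 25 °C, reagent 1 h · Measured by – luminescence from split beta-galactosidase complementation, Galacton Star/Emerald II substrate · Measure – beta-arrestin recruitment to APJ as agonist activity, luminescent signal · Benchmarks – DMSO vs Apelin-13 10 nM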
CXCR6 block: CXCR6 receptor inhibitors, primary screen, cell-based, beta-arrestin, luminescence, CHO-K1 PathHunter, 1536-well | inhibition, % at 20 µM | actives 0.36% (n = 360,000) | AID 602244, 2012; in the data active = inhibition above about 34%, passing the limit was not always enough;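 also: antagonist mode with CXCL16 agonist at 10 nM final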
CCR6 antagonist: CCR6 receptor antagonists, primary screen, cell-based, CHO-K1, luminescence, beta-arrestin, uHTS | C-C chemokine receptor type 6 (Homo sapiens), P51684 | CHO-K1 CCR6 PathHunter beta-arrestin, CCL20-stimulated | inhibition, % at 20 µM | actives 0.49% (n = 340,000);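 active = compounds whose inhibition of the agonist-driven luminescence signal at 20 µM reaches about 50%, limit read from the data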;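 also: cells stimulated with CCL20 at 14 nM final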
Target sequence (P51684 whole entry, looked up): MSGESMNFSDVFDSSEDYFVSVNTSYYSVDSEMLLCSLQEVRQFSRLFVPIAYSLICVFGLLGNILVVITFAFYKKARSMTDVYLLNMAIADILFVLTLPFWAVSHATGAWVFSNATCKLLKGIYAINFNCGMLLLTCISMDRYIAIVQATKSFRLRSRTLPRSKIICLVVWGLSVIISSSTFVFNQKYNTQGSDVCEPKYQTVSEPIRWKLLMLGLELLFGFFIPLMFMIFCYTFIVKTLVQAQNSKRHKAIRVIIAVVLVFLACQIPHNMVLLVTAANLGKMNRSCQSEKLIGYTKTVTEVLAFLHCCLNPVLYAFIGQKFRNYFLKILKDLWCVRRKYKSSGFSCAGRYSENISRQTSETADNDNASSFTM
EBI2 conf: EBI2 antagonist hit retest, beta-arrestin, confirmation, cell-based, single concentration, luminescence, 7a,25-OHC stimulation; 7a,25-OHC antagonism; inhibition, % at 5 µM; actives 29% (n = 2,400); shares compounds with EBI2 block;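 active = inhibition of at least 50%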
EBI2 agonist: EBI2 agonist activity of antagonist hits, confirmation, counter-screen for EBI2 antagonist project, cell-based, single concentration, agonist mode, luminescence. shares compounds with EBI2 block. EBI2-expressing cells, 60 min; 0% vehicle, 100% 7α,25-dihydroxycholesterol control. activation, % at 5 µM. 2,400 tested, under 10 active. AID 652000, 2013;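 active = activation of at least 50%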
bGal cs: E. coli beta-galactosidase enzyme inhibition, confirmation, counter-screen for EBI2 antagonist project, biochemical, luminescence, single concentration | inhibition, % at 5 µM | purified beta-galactosidase, luminescent Galacton Star, 15 min | shares compounds with EBI2 block | actives 1% (n = 2,400);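 active = replicate-average signal at least 3 plate SD below neutral wells, shown as high inhibition, flagging enzyme-inhibiting false positives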;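 also: higher means stronger loss of beta-gal luminescence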
Each line names hits and unclear results; the compound was inactive in the other large screens (follow-up assays come after a bar, where shown).

CCCCCSc1nncc(=O)[nH]1	none
COC(=O)[C@]12CCCCC=C1N(Cc1ccccc1)C(=O)[C@H](CC(=O)NCc1cccc(C(F)(F)F)c1)C2	none (no result: APJ antag, APJ agonist, CCR6 antagonist)
CC(C)c1ccc(C2CC(c3ccc(Br)cc3)=NN2C(N)=S)cc1 (stereo unspecified)	EBI2 block 72 | EBI2 conf 60 | EBI2 agonist inactive | bGal cs inactive
C=CCNc1ncnc2c1ncn2[C@H]1CN(Cc2ccc(-c3ccccc3)cc2)C[C@@H](CO)O1	none (no result: APJ antag, APJ agonist, CCR6 antagonist)
Cc1ccc(SCC(=O)N2CCN(S(=O)(=O)c3cccs3)CC2)cc1	EBI2 block 76.0 | EBI2 conf inactive | EBI2 agonist inactive | bGal cs inactive
Cc1ccc(N(C)C(=O)N2CCN(S(=O)(=O)c3ccc4ccccc4c3)CC2)cc1	EBI2 block 45 | EBI2 conf inactive | EBI2 agonist inactive | bGal cs inactive
CN1CCN(C(=O)CSc2ccc(Cl)cc2)CC1	EBI2 block 46.7 | EBI2 conf inactive | EBI2 agonist inactive | bGal cs inactive
CCN(CC(=O)Nc1c(F)cccc1F)C(=O)C1CCN(S(=O)(=O)c2ccc(C)cc2C)CC1	none
CCCCn1c(SCC(=O)Nc2cc(C(F)(F)F)ccc2Cl)nnc1C(CC)N(C)C (stereo unspecified)	none
O=C(/C=C/c1ccc(Cl)cc1)N1CCN(c2ccc([N+](=O)[O-])c(N3CCOCC3)c2)CC1	EBI2 block 96.3 (no result: APJ antag, APJ agonist) | EBI2 conf 88.5 | EBI2 agonist inactive | bGal cs inactive
O=C(CC1NCCNC1=O)NC1Cc2ccccc2C1 (stereo unspecified)	none
COc1cc2ccccc2cc1C(=O)Nc1cccnc1	none
O=C(/C=C/c1ccc(Cl)cc1Cl)N1CCN(c2ccc([N+](=O)[O-])c(N3CCOCC3)c2)CC1	EBI2 block 60.6 | EBI2 conf inactive | EBI2 agonist inactive | bGal cs inactive
Cc1ccc(S(=O)(=O)NC(=O)C2(C)CCN2C(=O)Cc2cccs2)nc1 (stereo unspecified)	none (no result: APJ antag, APJ agonist, CCR6 antagonist)
O=C(Cc1ccccc1)Nc1cccc(-c2nnc(-c3ccco3)o2)c1	none
CCOC(=O)N1CCN(C(=O)c2cccn3c(=O)c4cc(Cl)ccc4nc23)CC1	none
CCOc1ccc(S(=O)(=O)NCCC(=O)N(CC)CC(=O)Nc2c(F)cccc2F)cc1	none
COc1ccc(N2C(=O)c3ccccc3C2=O)cc1	none
C=CCN1C(=O)NC(c2ccc(OC)cc2)(C(F)(F)F)S/C1=C(\C#N)c1nnc(N2CCOCC2)n1-c1ccccc1 (stereo unspecified)	EBI2 block 68 | EBI2 conf 69 | EBI2 agonist inactive | bGal cs inactive
C[C@]12c3[nH]c4cc(-c5ccco5)ccc4c3CCN1C(=O)[C@@H](CC(=O)NCC13CC4CC(CC(C4)C1)C3)C[C@@H]2C(=O)N1CCCCC1	EBI2 block 43.5 (no result: APJ antag, APJ agonist) | EBI2 conf inactive | EBI2 agonist inactive | bGal cs inactive
O=C(CCc1nc2ccccc2c(=O)[nH]1)NNC(=O)COc1ccc(Br)cc1	EBI2 block 59 | EBI2 conf inactive | EBI2 agonist inactive | bGal cs inactive
NC(CCc1ccccc1)c1csc(NC(=O)Nc2cccc(C(F)(F)F)c2)n1 (stereo unspecified)	none (no result: APJ antag, APJ agonist, CCR6 antagonist)
O=C(COc1ccccc1)NNC(=O)c1cc2ccccc2o1	none
O=C(CCNc1ccc(F)cc1)c1cc2ccccc2o1	none
Cc1ccc(S(=O)(=O)N2CCN(C(=O)c3ccc(-n4cncn4)c([N+](=O)[O-])c3)CC2)c(C)c1	EBI2 block 64 (no result: APJ antag, APJ agonist, CCR6 antagonist) | EBI2 conf inactive | EBI2 agonist inactive | bGal cs inactive
O=C1C=C(Nc2ccc(Cl)cc2)CC(c2ccc(Cl)cc2)C1 (stereo unspecified)	EBI2 block 81 | EBI2 conf 82 | EBI2 agonist inactive | bGal cs inactive

Bioassay records as filed in PubChem BioAssay.
